Assays:
[1] = system: MCF7; test: Cytotoxicity against ERalpha-dependent human MCF7 cells assessed as reduction in cell viability incubated for 48 hrs by MTT assay; type: functional, cell-based; settings: MCF7, 48 h
How it was run: (§1)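 Cells grown by standard culture protocols, then exposed for 48 h to serial concentrations (0.1, 1, 10, 100, 1000; unit not given) of each compound. Survival read by absorbance at 570 nm and expressed as % viability = A sample/A control ×100. IC50 fitted from concentration versus % survival; mean ± SEM of three independent values.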

[2] = system: MCF-10A; test: Cytotoxicity against human MCF-10A cells assessed as reduction in cell viability incubated for 48 hrs by MTT assay; type: cell-based; how it was run: as §1
[3] = system: MCF7; test: Induction of apoptosis in human MCF7 cells assessed as fold decrease in BCL2 gene expression at 5.61 uM incubated for 48 hrs by RT-PCR analysis relative to control; type: functional
[4] = system: MCF7; test: Induction of apoptosis in human MCF7 cells assessed as necrotic cells at 5.61 uM incubated for 48 hrs by Annexin V-FITC/propidium iodide staining based flow cytometric analysis (reference value: 1.05 %); type: functional
[5] = Upregulation of PUMA gene expression in human MCF7 cells at 5.61 uM incubated for 48 hrs by RT-PCR analysis relative to control; type: functional
[6] = system: MCF7; test: Induction of apoptosis in human MCF7 cells assessed as increase in necrotic cells at 5.61 uM incubated for 48 hrs by Annexin V-FITC/propidium iodide staining based flow cytometric analysis relative to control; type: functional
[7] = system: MCF7; test: Induction of apoptosis in human MCF7 cells assessed as late apoptotic cells at 5.61 uM incubated for 48 hrs by Annexin V-FITC/propidium iodide staining based flow cytometric analysis (reference value: 0.16 %); type: functional
[8] = system: MCF7; test: Induction of apoptosis in human MCF7 cells assessed as early apoptotic cells at 5.61 uM incubated for 48 hrs by Annexin V-FITC/propidium iodide staining based flow cytometric analysis (reference value: 0.43 %); type: functional
[9] = system: MCF7; test: Induction of apoptosis in human MCF7 cells assessed as increase in total apoptotic cells at 5.61 uM incubated for 48 hrs by Annexin V-FITC/propidium iodide staining based flow cytometric analysis relative to control; type: functional
[10] = system: MDA-MB-231; test: Cytotoxicity against Non-ERalpha-dependent human MDA-MB-231 cells assessed as reduction in cell viability incubated for 48 hrs by MTT assay; type: functional, cell-based; settings: MDA-MB-231, 48 h; how it was run: as §1
[11] = system: MCF7; test: Induction of cell cycle arrest in human MCF7 cells assessed as accumulation of cells at G2/M phase at 5.61 uM incubated for 48 hrs by propidium iodide staining based flow cytometric analysis (reference value: 12.26 %); type: functional
[12] = system: MCF7; test: Induction of apoptosis in human MCF7 cells assessed as fold increase in caspase-9 gene expression at 5.61 uM incubated for 48 hrs by RT-PCR analysis relative to control; type: functional
[13] = system: MCF7; test: Induction of apoptosis in human MCF7 cells assessed as fold increase in caspase-3 gene expression at 5.61 uM incubated for 48 hrs by RT-PCR analysis relative to control; type: functional
[14] = target: Serine/threonine-protein kinase pim-1 (Homo sapiens, UniProt P11309); test: Inhibition of recombinant human GST-tagged PIM1 by ELISA
Chain of Serine/threonine-protein kinase pim-1 (P11309 whole entry): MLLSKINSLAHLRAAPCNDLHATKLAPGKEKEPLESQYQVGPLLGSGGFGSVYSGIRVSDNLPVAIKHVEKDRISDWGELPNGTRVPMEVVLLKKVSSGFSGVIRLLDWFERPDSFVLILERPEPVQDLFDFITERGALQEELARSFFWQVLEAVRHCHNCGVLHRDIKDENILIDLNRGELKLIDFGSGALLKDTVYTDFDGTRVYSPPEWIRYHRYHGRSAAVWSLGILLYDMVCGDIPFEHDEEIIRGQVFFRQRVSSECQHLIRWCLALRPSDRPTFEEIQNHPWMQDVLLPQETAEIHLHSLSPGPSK
How it was run: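 PIM-1 kinase activity measured with the HTScan Pim-1 kinase assay kit, following the kit instructions. Compounds dissolved in DMSO and tested at four serial concentrations; IC50 derived from these.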

[15] = Downregulation of PIM1 gene expression in human MCF7 cells at 5.61 uM incubated for 48 hrs by RT-PCR analysis relative to control; type: functional
[16] = Upregulation of MDM2 gene expression in human MCF7 cells at 5.61 uM incubated for 48 hrs by RT-PCR analysis relative to control; type: functional
[17] = system: MCF7; test: Induction of cell cycle arrest in human MCF7 cells assessed as accumulation of cells at G0/G1 phase at 5.61 uM incubated for 48 hrs by propidium iodide staining based flow cytometric analysis (reference value: 43.92 %); type: functional
[18] = Upregulation of P53 gene expression in human MCF7 cells at 5.61 uM incubated for 48 hrs by RT-PCR analysis relative to control; type: functional
[19] = system: MCF7; test: Induction of cell cycle arrest in human MCF7 cells assessed as accumulation of cells at preG1 phase at 5.61 uM incubated for 48 hrs by propidium iodide staining based flow cytometric analysis (reference value: 1.64 %); type: functional

Row | Structure (SMILES) | IC50 [1] [µM] | IC50 [2] [µM] | IC50 [10] [µM] | IC50 [14] [µM] | further results
1 | Cn1nc(N)c2c(-c3ccc(-c4c(C#N)c(N)nc5c4c(N)nn5C)cc3)c(C#N)c(N)nc21 | ≥ 50 | ≥ 50 | – | – | –
2 | CCOC(=O)c1nnc2c3c(-c4ccccc4Cl)c(C#N)c(=O)[nH]c3nn2c1O | 5.61 | 46.8 | 38.7 | 0.026 | fold change (FC) [3]: 0.41; Activity [4]: 11.03%; fold change (FC) [5]: 6.32; fold change (FC) [6]: 10.5; Activity [7]: 16.29%; Activity [8]: 3.93%; fold change (FC) [9]: 19.17; Activity [11]: 34.58%; fold change (FC) [12]: 6.56; fold change (FC) [13]: 7.9; fold change (FC) [15]: 0.25; fold change (FC) [16]: 3.9; Activity [17]: 35.66%; fold change (FC) [18]: 4.2; Activity [19]: 31.25%
3 | N#Cc1c(O)nc2nn3c4cc(O)ccc4nnc3c2c1-c1ccccc1Cl | 9.12 | ≥ 50 | 39.5 | 0.087 | –
4 | N#Cc1c(N)nc2[nH]nc(N)c2c1-c1ccccc1Cl | 36.6 | 20.6 | – | – | –
5 | N#Cc1c(N)nc2nn3c4ccc5ccccc5c4nnc3c2c1-c1ccc(-c2c(C#N)c(N)nc3nn4c(nnc5ccc6ccccc6c54)c23)cc1 | 11.4 | – | 43.7 | – | –
6 | N#Cc1nnc2c3c(-c4ccccc4Cl)c(C#N)c(O)nc3nn2c1O | 27.5 | – | 10.6 | – | –
7 | N#Cc1c(-c2ccccc2Cl)c2c(nn3c4ccc5ccccc5c4nnc23)[nH]c1=O | ≥ 50 | – | 9.76 | – | –
8 | N#Cc1c(N)nc2[nH]nc(N)c2c1-c1cccc(Cl)c1 | ≥ 50 | – | – | – | –
9 | N#Cc1c(N)nc2[nH]nc(N)c2c1-c1ccc(-c2c(C#N)c(N)nc3[nH]nc(N)c23)cc1 | 17.9 | 43.6 | 35.7 | – | –
10 | N#Cc1c(-c2ccccc2Cl)c2c(N/N=C3\C=CC(=O)c4ccccc43)n[nH]c2[nH]c1=O | 8.71 | ≥ 50 | ≥ 50 | 0.095 | –
11 | CC(=O)c1nnc2c3c(-c4ccccc4Cl)c(C#N)c(O)nc3nn2c1C | 14.8 | – | 20.8 | – | –
12 | N#Cc1nnc2c3c(-c4ccccc4Cl)c(C#N)c(=O)[nH]c3nn2c1N | 6.98 | ≥ 50 | ≥ 50 | 0.043 | –
13 | O=c1[nH]cc(F)c(=O)[nH]1 [FLUOROURACIL] | 5.8 | 39.7 | 15.7 | – | –
14 | N#Cc1c(-c2ccccc2Cl)c2c(nn3c4ccc(O)cc4nnc23)[nH]c1=O | 10 | ≥ 50 | 24.7 | 0.112 | –
15 | Cn1nc(N)c2c(-c3ccccc3Cl)c(C#N)c(N)nc21 | – | 53.7 | – | – | –
16 | N#Cc1c(N)nc(Sc2ccccc2)c(C#N)c1-c1ccc(-c2c(C#N)c(N)nc(Sc3ccccc3)c2C#N)cc1 | 16.8 | 48.7 | – | – | –

Reference: ChEMBL document CHEMBL4699630, “Discovery of novel pyrazolo[3,4-b]pyridine scaffold-based derivatives as potential PIM-1 kinase inhibitors in breast cancer MCF-7 cells” (Bioorg Med Chem, 2020)
